Laboratory results published in ChEMBL document CHEMBL1123257, “Synthesis of sulfur analogues of alkyl lysophospholipid and neoplastic cell growth inhibitory properties” (1986).

Columns and labels:
Format in all cases: functional
[1] = test system: BG-1 cell line; experiment: Compound was evaluated for its effect on colony growth of human ovarian adenocarcinoma cell line BG-1 at 0.0 ug/mL
How it was run: (§1)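 Single-cell suspensions of BG-1 or BG-3 human ovarian carcinoma cells (derived from primary explants, now kept in continuous culture) were plated in soft agarose clonogenic culture. Cells were exposed continuously to phospholipid analogue over a three-log concentration range, with untreated cultures as controls. After 7 days at 37 °C/7.5% CO2, colonies were scored by inverted microscopy and automated image analysis.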

[2] = test system: BG-1 cell line; experiment: Compound was evaluated for its effect on colony growth of human ovarian adenocarcinoma cell line BG-1 at 0.03 ug/mL; how it was run: as §1
[3] = test system: BG-3; experiment: Compound was evaluated for its effect on colony growth of human ovarian adenocarcinoma cell line BG-3 at 10.0 ug/mL; how it was run: as §1
[4] = test system: BG-1 cell line; experiment: Compound was evaluated for its effect on colony growth of human ovarian adenocarcinoma cell line BG-1 at 10.0 ug/mL; how it was run: as §1
[5] = test system: BG-1 cell line; experiment: Compound was evaluated for its effect on colony growth of human ovarian adenocarcinoma cell line BG-1 at 1.0 ug/mL; how it was run: as §1
[6] = test system: BG-1 cell line; experiment: Compound was evaluated for its effect on colony growth of human ovarian adenocarcinoma cell line BG-1 at 30.0 ug/mL; how it was run: as §1
[7] = test system: BG-3; experiment: Compound was evaluated for its effect on colony growth of human ovarian adenocarcinoma cell line BG-3 at 30.0 ug/mL; how it was run: as §1
[8] = test system: BG-3; experiment: Compound was evaluated for its effect on colony growth of human ovarian adenocarcinoma cell line BG-3 at 1.0 ug/mL; how it was run: as §1
[9] = test system: BG-1 cell line; experiment: Compound was evaluated for its effect on colony growth of human ovarian adenocarcinoma cell line BG-1 at 0.1 ug/mL; how it was run: as §1
[10] = test system: BG-3; experiment: Compound was evaluated for its effect on colony growth of human ovarian adenocarcinoma cell line BG-3 at 3.0 ug/mL; how it was run: as §1
[11] = test system: BG-3; experiment: Compound was evaluated for its effect on colony growth of human ovarian adenocarcinoma cell line BG-3 at 0.3 ug/mL; how it was run: as §1
[12] = test system: BG-3; experiment: Compound was evaluated for its effect on colony growth of human ovarian adenocarcinoma cell line BG-3 at 0.1 ug/mL; how it was run: as §1
[13] = test system: BG-3; experiment: Compound was evaluated for its effect on colony growth of human ovarian adenocarcinoma cell line BG-3 at 0.03 ug/mL; how it was run: as §1
[14] = test system: BG-1 cell line; experiment: Compound was evaluated for its effect on colony growth of human ovarian adenocarcinoma cell line BG-1 at 0.3 ug/mL; how it was run: as §1
[15] = test system: BG-3; experiment: Compound was evaluated for its effect on colony growth of human ovarian adenocarcinoma cell line BG-3 at 0.0 ug/mL,; how it was run: as §1
[16] = test system: BG-1 cell line; experiment: Compound was evaluated for its effect on colony growth of human ovarian adenocarcinoma cell line BG-1 at 3.0 ug/mL; how it was run: as §1

Molecule CCCCCCCCCCCCCCCCSCC(COP(=O)([O-])OCC[N+](C)(C)C)OCC (stereo unspecified) has a Control [1] of 100%, a Control [2] of 65% and a Control [3] of 3%. For the same molecule, the Control [4] was 2%, the Control [5] was 8% and the Control [6] was 2%. The Control [7] was 2%, the Control [8] was 17% and the Control [9] was 64%. The Control [10] was 2%, the Control [11] was 56% and the Control [12] was 54%. The Control [13] was 56%, the Control [14] was 53% and the Control [15] was 100%. The Control [16] was 2%.
